# Measured values taken from ChEMBL document CHEMBL1145115, “SAR analysis of adenosine diphosphate (hydroxymethyl)pyrrolidinediol inhibition of poly(ADP-ribose) glycohydrolase” (J Med Chem, 2003).
# Several values for one entry are separate records, joined by “and”; a condition that tells them apart may be missing. Equal values may be shown once.
# Legend:
# [1] = molecular target: T1, Poly(ADP-ribose) glycohydrolase (Bos taurus, UniProt O02776); assay: (§1) The compound was tested for its ability to inhibit recombinant bovine polyadenosine diphosphoribose glycohydrolase catalytic fragment (rPARG-CF)
# T1 sequence (O02776 whole entry, the tested form may be a part): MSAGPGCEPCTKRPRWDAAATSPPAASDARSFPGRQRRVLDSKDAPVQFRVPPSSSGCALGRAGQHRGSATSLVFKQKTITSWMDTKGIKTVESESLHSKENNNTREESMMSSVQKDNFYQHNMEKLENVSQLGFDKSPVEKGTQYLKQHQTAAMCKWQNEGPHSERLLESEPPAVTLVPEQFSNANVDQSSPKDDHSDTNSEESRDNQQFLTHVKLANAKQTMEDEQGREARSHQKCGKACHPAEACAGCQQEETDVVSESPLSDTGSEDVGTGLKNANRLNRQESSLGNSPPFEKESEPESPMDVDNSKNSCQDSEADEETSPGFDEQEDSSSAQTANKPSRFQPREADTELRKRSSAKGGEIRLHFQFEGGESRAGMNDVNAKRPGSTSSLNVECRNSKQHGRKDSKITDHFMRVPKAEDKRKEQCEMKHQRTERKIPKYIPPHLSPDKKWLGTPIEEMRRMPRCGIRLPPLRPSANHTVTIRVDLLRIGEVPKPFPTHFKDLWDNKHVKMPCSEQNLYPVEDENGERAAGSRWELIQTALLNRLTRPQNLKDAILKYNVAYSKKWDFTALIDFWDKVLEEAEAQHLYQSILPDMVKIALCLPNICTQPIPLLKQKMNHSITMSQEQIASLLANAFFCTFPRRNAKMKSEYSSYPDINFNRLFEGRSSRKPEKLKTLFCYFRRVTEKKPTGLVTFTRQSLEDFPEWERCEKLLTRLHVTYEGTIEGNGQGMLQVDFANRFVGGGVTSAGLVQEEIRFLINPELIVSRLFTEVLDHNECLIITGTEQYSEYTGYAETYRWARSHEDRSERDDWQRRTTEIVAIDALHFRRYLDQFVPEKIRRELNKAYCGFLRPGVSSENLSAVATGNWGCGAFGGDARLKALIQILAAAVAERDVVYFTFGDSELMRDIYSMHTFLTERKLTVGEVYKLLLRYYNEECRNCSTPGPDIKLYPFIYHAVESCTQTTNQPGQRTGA
# How it was run: (§2)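 PARG activity was measured with 10 µM [α-32P]ADP-ribose polymers as substrate and varying inhibitor concentrations, with an inhibitor-free control. Enzyme was 0.25 ng of bovine thymus PARG, purified with a Red-Sepharose step, or 5 ng of rPARG-CF. Runs were done at least in triplicate. IC50 came from a sigmoidal fit of % activity against log[inhibitor].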
# [2] = molecular target: T1, Poly(ADP-ribose) glycohydrolase; assay: (§3) The compound was tested for its ability to inhibit bovine thymus polyadenosine diphosphoribose glycohydrolase (bPARG); how it was run: as §2
# [3] = molecular target: Poly(ADP-ribose) glycohydrolase (Bos taurus) (UniProt O02776); assay: as §3; how it was run: as §2
# Poly(ADP-ribose) glycohydrolase (Bos taurus), sequence (O02776 whole entry): as the sequence (O02776 whole entry, the tested form may be a part) above
# [4] = molecular target: Poly(ADP-ribose) glycohydrolase (Bos taurus) (UniProt O02776); assay: as §1; how it was run: as §2
IC50 [1],IC50 [2] [µM],Log IC50 [3] [µM],Log IC50 [4] [µM],Structure (SMILES)
148 µM,290,2.45,2.17,[N-]=[N+]=Nc1nc(N)c2ncn(C3O[C@H](COP(=O)(O)OP(=O)(O)OC[C@H]4NC[C@H](O)[C@@H]4O)[C@@H](O)[C@H]3O)c2n1 (stereo partly drawn)
970 µM,> 1000,–,–,Nc1nc2c(ncn2C2O[C@H](COP(=O)(O)OP(=O)(O)OCC3NC[C@H](O)[C@@H]3O)[C@@H](O)[C@H]2O)c(=O)[nH]1 (stereo partly drawn)
63 µM,19.2,1.28,1.8,Nc1ncnc2c1ncn2C1O[C@H](COP(=O)(O)OP(=O)(O)OCC2CCCN2)[C@@H](O)[C@H]1O (stereo partly drawn) [ADENOSINE DIPHOSPHATE (HYDROXYMETHYL)PYRROLIDINE]
0.44 µM,0.39,–,–,[N-]=[N+]=Nc1nc2c(N)ncnc2n1C1O[C@H](COP(=O)(O)OP(=O)(O)OC[C@H]2NC[C@H](O)[C@@H]2O)[C@@H](O)[C@H]1O (stereo partly drawn)
570 µM,–,–,2.75,Nc1ncnc2c1nc(NCCCCCCNC(=O)C(F)(F)F)n2C1O[C@H](COP(=O)(O)OP(=O)(O)OC[C@H]2NC[C@H](O)[C@@H]2O)[C@@H](O)[C@H]1O (stereo partly drawn)
1.4 µM and 1 µM,0.33,–,–,Nc1ncnc2c1ncn2[C@@H]1O[C@H](CO[P@](=O)(O)O[P@@](=O)(O)OC[C@H]2NC[C@H](O)[C@@H]2O)[C@@H](O)[C@H]1O [ADENOSINE DIPHOSPHATE (HYDROXYMETHYL)PYRROLIDINEDIOL]
9.5 µM,–,–,0.97,NCCCCCCNc1nc2c(N)ncnc2n1C1O[C@H](COP(=O)(O)OP(=O)(O)OC[C@H]2NC[C@H](O)[C@@H]2O)[C@@H](O)[C@H]1O (stereo partly drawn)
4.2 µM,3.07,0.48,0.623,Nc1ncnc2c1ncn2C1O[C@H](COP(=O)(O)OP(=O)(O)OCC2C[C@@H](O)CN2)[C@@H](O)[C@H]1O (stereo partly drawn) [ADENOSINE DIPHOSPHATE (HYDROXYMETHYL)PYRROLIDINE MONOALCOHOL]
510 µM,–,–,2.71,CCCCCCNc1ncnc2c1ncn2C1O[C@H](COP(=O)(O)OP(=O)(O)OCC2NC[C@H](O)[C@@H]2O)[C@@H](O)[C@H]1O (stereo partly drawn)
–,–,> 3,2.99,Nc1nc(O)c2ncn(C3O[C@H](COP(=O)(O)OP(=O)(O)OCC4NC[C@H](O)[C@@H]4O)[C@@H](O)[C@H]3O)c2n1 (stereo partly drawn)
120 µM,–,–,2.07,Nc1ncnc2c1nc(Sc1ccc(Cl)cc1)n2C1O[C@H](COP(=O)(O)OP(=O)(O)OC[C@H]2NC[C@H](O)[C@@H]2O)[C@@H](O)[C@H]1O (stereo partly drawn)
